Test results published in ChEMBL document CHEMBL1914285, “Identification of new antimalarial leads by use of virtual screening against cytochrome bc₁” (Bioorg Med Chem, 2011).

The compounds below were run on Plasmodium falciparum (assay: Antiplasmodial activity against chloroquine-resistant Plasmodium falciparum W2 infected in human erythrocytes after 48 hrs by FACS analysis). Details: W2, 48 h.
Assay type: functional, organism-based
Method in brief: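 Ring-stage W2-infected human RBCs at ~1% parasitemia, sorbitol (5%) synchronized; 48 h at 37 °C with compounds in RPMI-1640, 25 mM HEPES pH 7.4, 10% heat-inactivated human serum (or 0.5% Albumax/2% human serum), 100 hypoxanthine, 3% O2/5% CO2/91% N2. Cells fixed in 2% HCHO, stained with 1 nM YOYO-1 (NH4Cl/Triton X-100), flow cytometry at ex 488/em 520 nm; IC50 by curve fitting.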

Structure (SMILES) | IC50
Cn1c(SCc2nc(-c3cccs3)no2)nnc1-c1c[nH]c2ccccc12 | 29.5 µM
Cc1ccccc1OCCSc1nnc(-c2c[nH]c3ccccc23)n1C | 6.69 µM
c1cnc(SCCOc2ccc3c(c2)CCC3)nc1 | > 50 µM
Cc1ccc2[nH]c3nc(SCC(=O)Nc4sc5c(c4C#N)CCCC5)nnc3c2c1 | > 50 µM
Cc1ccc(NC(=O)CSc2nc(O)cc(NS(=O)(=O)c3ccccc3)n2)cc1 | > 50 µM
Cc1ccc(CNC(=O)CCn2c(=S)[nH]c3cc4c(cc3c2=O)OCO4)o1 | > 50 µM
CSCCC(N)c1nc(C(=O)CC(Cc2c[nH]c3ccccc23)C(N)=O)cs1 (stereo not drawn) | > 50 µM
COc1ccc(-c2noc(CSc3nnc(-c4c[nH]c5ccccc45)n3C)n2)cc1OC | 12.1 µM
O=C(Cc1ccc2c(c1)CCC2)NCCc1ccco1 | > 50 µM
O=C(CSc1nnc(-c2c[nH]c3ccccc23)o1)c1ccc2c(c1)OCCO2 | > 50 µM
NC(=O)C(CC(=O)c1csc(C2CCCNC2)n1)Cc1c[nH]c2ccccc12 (stereo not drawn) | > 50 µM
O=C(NCc1cccnc1)C1CCC(Cn2c(=S)[nH]c3ccccc3c2=O)CC1 (stereo not drawn) | 1.97 µM
COc1ccc(SCCc2ccc(C)nc2)cc1 | > 50 µM
CCSc1nnc(NC(=O)CS(=O)(=O)c2c[nH]c3ccccc23)s1 | > 50 µM
CCCNc1nnc(SCc2cscn2)s1 | > 50 µM
Cn1c(SCc2nc(-c3ccc(Cl)cc3)no2)nnc1-c1c[nH]c2ccccc12 | > 50 µM
c1ccn2cc(CSc3nnc(C4CC4)o3)nc2c1 | > 50 µM
Cc1nc2ccccc2nc1CSCc1ccco1 | > 50 µM
O=C(NCc1ccoc1)C1CCC(Cn2c(=S)[nH]c3ccccc3c2=O)CC1 (stereo not drawn) | > 50 µM
COc1ccc(NC(=O)CCCn2c(=S)[nH]c3ccccc3c2=O)cc1OC | > 50 µM
CCn1c(SCc2nc(-c3cccs3)no2)nnc1-c1c[nH]c2ccccc12 | 28.5 µM
Cc1ccc(C)n1CCSc1nc(N)cc(N)n1 | > 50 µM
COc1ccc2[nH]c3nc(SCC(=O)Nc4nc(C(C)(C)C)cs4)nnc3c2c1 | 27.1 µM
